Columns and labels:
[1] = Intrinsic cytotoxicity against human MES-SA/Dx5 cells; format: functional
How it was run: (§1)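 MES-SA/DX5 (P-gp-overexpressing human sarcoma) cells seeded at 1.2 × 10⁴ cells/well and incubated 24 h at 37 °C. They were then exposed for 60 h to varying concentrations of test compound, with or without 100 nM Taxol. Survival was read by Cell Counting Kit-8, and GI₅₀/EC₅₀ were taken from the concentration series.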

[2] = molecular target: Cytochrome P450 3A4 (Homo sapiens, UniProt P08684); assay: Inhibition of human CYP3A4; format: ADME
Sequence of Cytochrome P450 3A4 (P08684 whole entry): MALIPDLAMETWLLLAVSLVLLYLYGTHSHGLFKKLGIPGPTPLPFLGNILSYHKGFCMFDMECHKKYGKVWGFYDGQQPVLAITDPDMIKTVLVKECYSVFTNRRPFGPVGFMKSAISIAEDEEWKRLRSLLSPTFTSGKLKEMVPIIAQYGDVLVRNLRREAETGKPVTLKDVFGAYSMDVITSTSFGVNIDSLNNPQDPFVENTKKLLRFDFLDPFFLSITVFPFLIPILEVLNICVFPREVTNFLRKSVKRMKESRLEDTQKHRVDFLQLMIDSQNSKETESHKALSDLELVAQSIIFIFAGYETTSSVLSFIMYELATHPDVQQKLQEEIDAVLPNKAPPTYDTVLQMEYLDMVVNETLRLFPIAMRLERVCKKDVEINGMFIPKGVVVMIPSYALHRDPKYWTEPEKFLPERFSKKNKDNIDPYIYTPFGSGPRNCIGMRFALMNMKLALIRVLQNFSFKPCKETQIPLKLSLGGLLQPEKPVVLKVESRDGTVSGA

[3] = Cytotoxicity against human MES-SA/Dx5 cells; format: functional, cell-based; how it was run: as §1

Row | SMILES | GI50 [1] [µM] | IC50 [2] [µM] | IC50 [3] [µM]
1 | COC(=O)c1cccc(NC(=O)COc2ccc(C34CC5CC(CC(C(N)=O)(C5)C3)C4)cc2)c1 | 14.3 | – | –
2 | COC(=O)c1cccc(NC(=O)COc2ccc(C34CC5CC(CC(C(=O)N6CCc7cc(OC)c(OC)cc7C6)(C5)C3)C4)cc2)c1 | > 20 | – | –
3 | COC(=O)c1cccc(NC(=O)COc2ccc(C34CC5CC(CC(C(=O)NCCN(C)C)(C5)C3)C4)cc2)c1 | > 20 | – | –
4 | COC(=O)c1cccc(NC(=O)COc2ccc(C34CC5CC(CC(C(=O)N6CCN(Cc7ccc(F)cc7)CC6)(C5)C3)C4)cc2)c1 | > 20 | – | –
5 | COC(=O)c1cccc(NC(=O)COc2ccc(C34CC5CC(CC(C(=O)N6CCN(Cc7cccc(OC)c7)CC6)(C5)C3)C4)cc2)c1 | 13.2 | 0.82 | –
6 | COC(=O)c1cccc(NC(=O)COc2ccc(C34CC5CC(CC(C(=O)NCc6ccc(OC)c(OC)c6)(C5)C3)C4)cc2)c1 | > 20 | – | –
7 | COC(=O)c1cccc(NC(=O)COc2ccc(C34CC5CC(CC(C(=O)N6CCN(Cc7ccc(C(F)(F)F)cc7)CC6)(C5)C3)C4)cc2)c1 | > 20 | 2.03 | –
8 | COC(=O)c1cccc(NC(=O)COc2ccc(C34CC5CC(CC(C(=O)Nc6ccc(C(C)(C)C)cc6)(C5)C3)C4)cc2)c1 | > 20 | – | –
9 | COC(=O)c1cccc(NC(=O)COc2ccc(C34CC5CC(CC(C(=O)N6CCN(Cc7ccc(OC)cc7)CC6)(C5)C3)C4)cc2)c1 | 14 | 0.89 | –
10 | COc1cc2c(cc1OC)CN(C(=O)C13CC4CC(C1)CC(c1ccc(OCC(=O)Nc5cccc(C#N)c5)cc1)(C4)C3)CC2 | > 20 | > 5 | –
11 | COC(=O)c1ccccc1NC(=O)COc1ccc(C23CC4CC(CC(C(=O)N5CCc6cc(OC)c(OC)cc6C5)(C4)C2)C3)cc1 | > 20 | 3.79 | –
12 | COC(=O)c1ccc(NC(=O)COc2ccc(C34CC5CC(CC(C(=O)N6CCc7cc(OC)c(OC)cc7C6)(C5)C3)C4)cc2)cc1 | 14.3 | – | –
13 | COc1cc2c(cc1OC)CN(C(=O)C13CC4CC(C1)CC(c1ccc(OCC(=O)Nc5cccc(C(N)=O)c5)cc1)(C4)C3)CC2 | 16.3 | – | –
14 | COc1cc2c(cc1OC)CN(C(=O)C13CC4CC(C1)CC(c1ccc(OCC(=O)Nc5cccc(C(=O)NCc6ccco6)c5)cc1)(C4)C3)CC2 | > 20 | – | –
15 | COc1cc2c(cc1OC)CN(C(=O)C13CC4CC(C1)CC(c1ccc(OCC(=O)Nc5cccc(C(F)(F)F)c5)cc1)(C4)C3)CC2 | 12.1 | – | –
16 | COc1cc2c(cc1OC)CN(C(=O)C13CC4CC(C1)CC(c1ccc(OCC(=O)Nc5cccc6cccnc56)cc1)(C4)C3)CC2 | > 20 | – | –
17 | COC(=O)c1cccc(NC(=O)COc2ccc(C34CC5CC(CC(C(=O)OCc6ccccc6)(C5)C3)C4)cc2)c1 | > 20 | – | –
18 | COc1ccc(CCN(C)CCCC(C#N)(c2ccc(OC)c(OC)c2)C(C)C)cc1OC (stereo not given) | > 20 | – | –
19 | CC(=O)O[C@H]1C(=O)[C@@]2(C)[C@H]([C@H](OC(=O)c3ccccc3)[C@]3(O)C[C@H](OC(=O)[C@H](O)[C@@H](NC(=O)c4ccccc4)c4ccccc4)C(C)=C1C3(C)C)[C@]1(OC(C)=O)CO[C@@H]1C[C@@H]2O [PACLITAXEL] | 7.54 | – | 7.54
